In ChEMBL document CHEMBL3112586, “Synthesis of neolignans as microtubule stabilisers” (Bioorg Med Chem, 2014):
Calls of active or inactive are those of the source. The calls are words filed in the database; no cut-off is given here.

What was measured:
MCF7 [1] = experiment: Cytotoxicity against human MCF7 cells after 24 hrs by MTT assay; format: functional, cell-based; details: MCF7, 24 h
Procedure, shortened: (§1)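 Cells in DMEM, 10% FBS, 37 °C, 5% CO2, plated and incubated 24 h; compounds diluted in phenol-red-free DMEM with 0.5% FBS, vehicle control; after exposure, MTT (5 mg/mL stock) added 3 h, formazan dissolved in DMSO, absorbance 570 nm; IC50 derived; podophyllotoxin and tamoxifen positive controls.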

MDA-MB-231 [2] = experiment: Cytotoxicity against human MDA-MB-231 cells after 24 hrs by MTT assay; format: functional, cell-based; details: MDA-MB-231, 24 h; procedure, shortened: as §1
MCF7 [3] = experiment: Induction of microtubule polymerization in human MCF7 cells assessed as actin-tubulin cytoskeleton stabilization at 10 uM by confocal microscopy; format: cell-based
Procedure, shortened: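 MCF-7 cells treated, immunostained for actin and tubulin, and examined by confocal microscopy; paclitaxel-treated cells as positive control.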

Tubulin (Homo sapiens) [4] = target: T1, Tubulin (Homo sapiens) (UniProt P68371+Q9H4B7+P0DPH7+P68366+Q13509+Q71U36+P04350+Q3ZCM7+P07437+P68363+Q9BQE3+Q6PEY2+Q13885+Q9BVA1+Q9BUF5); experiment: Induction of tubulin polymerization (unknown origin) at 10 to 40 uM measured every min for 1 hr in presence of PDT; format: protein-complex assay
Procedure, shortened: (§2)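 Tubulin 3 mg/mL in 80 mM PIPES pH 6.9, 2 mM MgCl2, 0.5 mM EGTA, 1 mM GTP, 15% glycerol at 37 °C with test compounds at varied concentrations; turbidity at 340 nm read every min for 1 h; podophyllotoxin inhibitor and paclitaxel stabiliser references, DMSO negative control.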

Tubulin (Homo sapiens) [5] = target: T1, Tubulin (Homo sapiens); experiment: Induction of tubulin polymerization (unknown origin) at 10 to 40 uM measured every min for 1 hr; format: protein-complex assay; procedure, shortened: as §2
MDA-MB-231 [6] = experiment: Cytotoxicity against human MDA-MB-231 cells after 48 to 72 hrs by MTT assay; format: functional, cell-based; procedure, shortened: as §1
MCF7 [7] = experiment: Cytotoxicity against human MCF7 cells after 48 to 72 hrs by MTT assay; format: functional, cell-based; procedure, shortened: as §1
HEK293 = experiment: Cytotoxicity against human HEK293 cells after 24 hrs by MTT assay; format: cell-based; details: HEK293, 24 h; procedure, shortened: as §1
MDA-MB-231 [8] = experiment: Cytotoxicity against human MDA-MB-231 cells after 72 hrs by MTT assay; format: functional, cell-based; details: MDA-MB-231, 72 h; procedure, shortened: as §1
MDA-MB-231 [9] = experiment: Cytotoxicity against human MDA-MB-231 cells after 48 hrs by MTT assay; format: functional, cell-based; details: MDA-MB-231, 48 h; procedure, shortened: as §1
MCF7 [10] = experiment: Cytotoxicity against human MCF7 cells after 72 hrs by MTT assay; format: functional, cell-based; details: MCF7, 72 h; procedure, shortened: as §1
MCF7 [11] = experiment: Cytotoxicity against human MCF7 cells after 48 hrs by MTT assay; format: functional, cell-based; details: MCF7, 48 h; procedure, shortened: as §1
Homo sapiens = organism: Homo sapiens; experiment: Induction of microtubule stabilization (unknown origin) at 4 to 20 uM

| Structure (SMILES) | IC50 (MCF7 [1]) | IC50 (MDA-MB-231 [2]) | further results |
| --- | --- | --- | --- |
| CCOC(=O)C(=C\c1cc(OC)c(O)c(OC)c1)/C(=C/c1cc(OC)c(O)c(OC)c1)C(=O)OCC | > 100 µM | 82 µM |  |
| CC(=O)O[C@H]1C(=O)[C@@]2(C)[C@H]([C@H](OC(=O)c3ccccc3)[C@]3(O)C[C@H](OC(=O)[C@H](O)[C@@H](NC(=O)c4ccccc4)c4ccccc4)C(C)=C1C3(C)C)[C@]1(OC(C)=O)CO[C@@H]1C[C@@H]2O |  |  | Activity (MCF7 [3]): Active; Activity (Tubulin (Homo sapiens) [4]): inactive; Activity (Tubulin (Homo sapiens) [5]): Active |
| CCOC(=O)/C=C/c1cc(OC)c(O)c(OC)c1/C(=C/c1cc(OC)c(O)c(OC)c1)C(=O)OCC | 74 µM | 92 µM |  |
| COc1ccc(/C=C(\COC(C)=O)c2cc(/C=C/COC(C)=O)cc(OC)c2OC)cc1OC | > 100 µM | > 100 µM |  |
| CCOC(=O)/C=C/c1ccc(O)c(/C(=C/c2ccc(OC(C)=O)cc2)C(=O)OCC)c1 | 66 µM | 16 µM | Activity (Tubulin (Homo sapiens) [4]): inactive; Activity (Tubulin (Homo sapiens) [5]): Active; Activity (MDA-MB-231 [6]): Active; Activity (MCF7 [7]): Active; IC50 (HEK293): 20 µM; IC50 (MDA-MB-231 [8]): 0.21 µM; IC50 (MDA-MB-231 [9]): 3.22 µM; IC50 (MCF7 [10]): 0.82 µM; IC50 (MCF7 [11]): 9.65 µM; Activity (Homo sapiens): Active |
| CCOC(=O)C(=C\c1cc(OC)c(OC(C)=O)c(OC)c1)/C(=C/c1cc(OC)c(OC(C)=O)c(OC)c1)C(=O)OCC | > 100 µM | > 100 µM |  |
| COc1ccc(/C=C(\C(N)=O)c2cc(/C=C/C(N)=O)cc(OC)c2OC)cc1OC | 100 µM | 32 µM |  |
| COc1ccc(/C=C(\C(=O)O)c2cc(/C=C/C(=O)O)cc(OC)c2OC)cc1OC |  | 85 µM |  |
| CCOC(=O)/C=C/c1cc(OC)c(O)c(/C(=C/c2ccc(O)c(OC)c2)C(=O)OCC)c1 | > 100 µM | > 100 µM |  |
| CCOC(=O)C(=C\c1cc(OC)c(OC)c(OC)c1)/C(=C/c1cc(OC)c(OC)c(OC)c1)C(=O)OCC | 100 µM | > 100 µM |  |
| COc1cc([C@@H]2c3cc4c(cc3[C@H](O)[C@H]3COC(=O)[C@H]23)OCO4)cc(OC)c1OC [PODOFILOX] | 65 µM | 35.7 µM | IC50 (HEK293): 50 µM |
| CC/C(=C(\c1ccccc1)c1ccc(OCCN(C)C)cc1)c1ccccc1 [TAMOXIFEN] |  |  | IC50 (HEK293): 26 µM |
| CCOC(=O)/C=C/c1ccc(OC)c(/C(=C/c2ccc(OC)cc2)C(=O)OCC)c1 | > 100 µM | > 100 µM |  |
| CCOC(=O)/C=C/c1cc(OC)c(O)c(/C(=C/c2ccc(OC(C)=O)c(OC)c2)C(=O)OCC)c1 | > 100 µM | > 100 µM |  |
| COc1cc(/C=C(\C(N)=O)c2cc(/C=C/C(N)=O)cc(OC)c2O)ccc1O | 100 µM | 80 µM |  |
| CCOC(=O)/C=C/c1cc(OC)c(OC)c(/C(=C/c2ccc(OC)c(OC)c2)C(=O)OCC)c1 | > 100 µM | > 100 µM |  |
| COc1ccc(/C=C(\CO)c2cc(/C=C/CO)cc(OC)c2OC)cc1OC | > 100 µM | > 100 µM |  |
